Assay outcomes deposited in PubChem BioAssay by Johns Hopkins Ion Channel Center.
hERG protect: compounds protecting human hERG from proarrhythmic drug block; activation (rescue from dofetilide block), less the hit threshold, % at 10 µM; Q12809; hit rate 0.51% among 310,000; CHO-hERG, FluxOR thallium flux, dofetilide IC70 present;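 active means activation above the mean of controls blocked by dofetilide plus 5 SD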;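 further: thallium influx through hERG after potassium depolarization seen as dye fluorescence rise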
Kir21 block: blocks the mouse Kir2.1 inward-rectifier potassium channel | HEK293-Kir2.1, FluxOR thallium flux fluorescence; hits give low values | AID 1672 | B-score at 10 µM | hit rate 0.85% among 310,000;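 active means fluorescence ratio B-score at or below minus 3 SD of library scores, with starting-brightness B-score within 2 SD, cut at about -4.2 in these data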;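 further: channel flux triggered by added potassium and thallium sulfate stimulus; B-score of peak minus minimum fluorescence over baseline after thallium stimulus; more negative B-score means stronger Kir2.1 block with less thallium influx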
KCNQ1 inh: human KCNQ1 channel inhibition; P51787; CHO-K1 KCNQ1, FluxOR thallium flux fluorescence; hits give high values; B-score at 10 µM; hit rate 1.3% among 310,000; AID 2642;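 active means compounds whose thallium flux B-score, printed positive for inhibition, exceeds three library SD while starting fluorescence stays within three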;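 further: channel opened by potassium depolarization with thallium stimulus after 20 min compound exposure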
KCNK9 block: human KCNK9 channel inhibition. HEK293 KCNK9, FluxOR thallium flux fluorescence; hits give low values. B-score at 10 µM. hit rate 1.2% among 310,000. AID 488922;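 active means ratio B-score over 3 SD below the library mean, with starting fluorescence within 5 SD of its mean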;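 further: negative B-score means less thallium flux so channel inhibition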
KCNK3 inh: human KCNK3 channel inhibition, primary screen; O14649; CHO-KCNK3 thallium flux, FluxOR fluorescence; hits give low values; B-score at 10 µM; hit rate 0.84% among 340,000; AID 602410;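 active means B-score under library mean minus 4 SD, starting fluorescence ratio at most library mean plus 5 SD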;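 further: more negative B-score means stronger inhibition of thallium flux through KCNK3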
Target sequence (O14649 whole entry, looked up): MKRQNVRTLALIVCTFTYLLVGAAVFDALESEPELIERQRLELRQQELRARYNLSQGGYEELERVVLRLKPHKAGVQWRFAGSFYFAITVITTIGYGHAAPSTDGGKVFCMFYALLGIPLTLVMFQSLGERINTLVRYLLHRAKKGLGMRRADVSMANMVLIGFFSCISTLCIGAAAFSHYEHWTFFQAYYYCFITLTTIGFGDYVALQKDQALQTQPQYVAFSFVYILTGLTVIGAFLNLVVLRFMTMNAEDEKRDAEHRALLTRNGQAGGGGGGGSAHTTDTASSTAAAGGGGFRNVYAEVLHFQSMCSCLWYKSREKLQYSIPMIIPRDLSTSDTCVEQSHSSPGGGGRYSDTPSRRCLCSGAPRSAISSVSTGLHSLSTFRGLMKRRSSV
KCNQ1 pot: human KCNQ1 channel potentiation or activation | P51787 | CHO-K1 KCNQ1, thallium flux FluxOR fluorescence; hits give high values | B-score at 10 µM | hit rate 0.35% among 310,000 | AID 2648;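 active means fluorescence ratio B-score, a plate-corrected score, at least three library SD, with initial intensity B-score within 5 SD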
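Assay system: CHO-K1 cells stably expressing KCNQ1; Medium: assay buffer with matched DMSO; Also added: K+/Tl+ depolarizing stimulus; Dosing: single dose; Timing: dye 90 min, compound 20 min, room temperature; Measured by: kinetic FluxOR thallium fluorescence, 10-s 1-Hz baseline, 110-s post-stimulus read; Read-out: peak-minus-minimum fluorescence over initial fluorescence, negative-control normalized, B-scored.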
Starred values were filed as active, the others as inactive; i = inactive; · = no result given. Compounds with a hit are over-represented: about 3.7% of the library has one in this group of screens.

SMILES	hERG protect	Kir21 block	KCNQ1 inh	KCNK9 block	KCNK3 inh	KCNQ1 pot
COc1ccccc1-c1cccc([C@@H]2C[C@H]3[C@H](CON3C)CN2Cc2cc(Cl)cc(Cl)c2)c1	·	·	·	·	i	·
COc1ccc(-c2cn3c(C)c(C(=O)N4CCCc5ccccc54)sc3n2)cc1	-14.9	-0.76	6*	i	i	i
CN(C(=O)COC(=O)/C=C/c1ccc2ccccc2n1)c1c(N)n(Cc2ccccc2)c(=O)[nH]c1=O	·	·	·	·	i	·
COc1cc(NC(=O)COc2ccc(-n3ccnc3)cc2)cc(OC)c1	-10.5	-2.93	i	i	i	i
Cc1cccc(-n2ncc3c2CCCC3NC(=O)CCCN2CCCCC2=O)c1C (stereo unspecified)	-9.0	-0.93	i	i	i	i
Cc1cc(NC(=O)CSc2nc(C3CC3)nc3sc(C)c(C)c23)no1	5.9*	0.37	i	i	i	9*
O=C(CSc1ccc(Cl)cc1)N/N=C/c1cccnc1	8.2*	-0.68	i	i	i	i
OC(c1ccccc1)(c1ccccc1)c1nccc2ccccc12	·	·	·	·	-10.1*	·
CC[C@]12c3[nH]c4ccccc4c3CCN1C(=O)C(CC(=O)NCCC1=CCCCC1)C[C@@H]2C(=O)N1CCN(C(=O)c2ccco2)CC1 (stereo partly specified)	·	·	·	·	i	·
O=C(CCN1CCCCC1)c1ccc2c(c1)OCCO2	0.9	0.34	i	i	i	i
COc1ccccc1COCC(O)CN1CCCCC1CO (stereo unspecified)	-1.2	0.31	i	i	i	i
O=C(COc1cccc(C(F)(F)F)c1)Nc1ccccc1N1CCCCC1	-14.9	-0.43	i	-7.84*	i	i
O=C(CSc1nc(=O)n2ccccc2n1)NCc1ccccc1	-16.1	0.37	i	i	i	8*
COc1cccc(CNc2ccc3[nH]c(=O)[nH]c3c2)c1OCc1ccc(F)cc1	-16.1	-4.18	i	i	i	i
Cc1cc(C)c(O)c(NC(=S)NC(=O)Cc2ccccc2)c1	4.8*	2.4	i	i	i	i
CCc1ccccc1NC(=O)CNC(=O)CCc1nc2sc3c(c2c(=O)[nH]1)CCCC3	-2.2	1.98	i	i	i	i
CN(CCC1CCCCO1)C(=O)c1cc(COc2ccc(F)cc2F)on1 (stereo unspecified)	-11.2	-0.39	i	i	i	i
Cc1ccc(NC(=O)C(c2ccccc2)c2ccccc2)c(O)c1	-12.8	-1.41	i	-7.77*	i	i
Nc1cc(=O)[nH]c(SCc2nc3ccccc3n2Cc2ccccc2)n1	6.1*	0.16	i	i	i	i
Cc1cccc(-c2nc(C#N)c(NCC3CCCO3)o2)c1 (stereo unspecified)	-3.8	1.32	i	i	i	i
Cc1ccc(C(O)CCc2ccc(N)cc2)cc1 (stereo unspecified)	-3.6	1.22	i	i	i	i
Fc1ccc(Br)cc1C1C=C(c2ccc(Br)cc2)Nc2ncnn21 (stereo unspecified)	-7.6	-1.22	i	i	-12.4*	i
CC(=O)c1cccc(NC(=S)NNC(=O)c2ccc(C)c([N+](=O)[O-])c2)c1	-7.1	2.18	i	i	i	i
CCC1(O)CC(C(=O)OC)=NN1C(=O)c1ccccc1 (stereo unspecified)	-3.5	-0.33	i	i	i	i
COc1cccc(C(=O)c2cn(CC(=O)NCc3ccco3)c3nc(C)ccc3c2=O)c1	-7.0	0.3	i	i	i	i
SMILES	hERG protect	Kir21 block	KCNQ1 inh	KCNK9 block	KCNK3 inh	KCNQ1 pot
CS(=O)(=O)c1ccc(Cl)c(NC(=O)Cc2c(F)cccc2Cl)c1	-4.4	-0.17	i	i	i	i
O=C(NC1CC2CCC(C1)N2C(=O)NCc1ccccc1)C1CC1 (stereo unspecified)	13.2*	0.65	i	i	i	i
CCCCCSc1nnc2c(n1)OC(C)N(C(C)=O)c1ccccc1-2 (stereo unspecified)	-11.1	-0.33	i	i	-10.3*	i
Cn1nnnc1SCC(=O)NC1CCCc2ccccc21 (stereo unspecified)	6.3*	0.32	i	i	i	i
Cc1ccccc1/C=C/C(=O)c1ccc([N+](=O)[O-])o1	-11.2	-1.93	7*	i	·	i
C/C(=N\NC(=O)C1COc2ccccc2O1)c1cc2ccccc2o1 (stereo unspecified)	-8.2	-1.23	i	i	i	i
CCOc1cc(/C=N/NC(=O)CN2CCCCC2)ccc1OCc1ccc(Cl)cc1	-6.8	-0.18	i	i	i	i
Nc1c(C(=O)CSc2nccn2-c2ccc(Cl)cc2)c(=O)[nH]c(=O)n1C1CC1	·	·	·	·	i	·
C=CCCCN(Cc1ccccc1)S(=O)(=O)c1ccccc1Br	-16.5	0.91	i	-7.71*	i	i
c1ccc(CN2CCN(CCOCCOc3cccc4ccccc34)CC2)cc1	-13.9	-14.4*	i	i	i	i
Cc1ccc(S(=O)(=O)N(C)C)cc1-n1c(SCC(=O)Nc2ccccc2)nc2ccccc2c1=O	-12.3	-0.84	i	-7.93*	i	i
Clc1cccc2c1Sc1ccccc1CC2N1CCNCC1 (stereo unspecified)	-22.0	-9.71*	i	i	i	i
C=CCn1c(SCc2csc(-c3ccc(C)cc3)n2)nnc1-c1ccccc1OC	-19.6	-7.7*	6*	i	i	i
O=C(Nc1nccs1)c1cc(-c2ccccc2)nc2ccccc12	-14.3	0.83	i	-6.74*	i	i
COc1ccc(-n2c(=S)[nH]c3cc(C(=O)NCCCN4CCOCC4)ccc3c2=O)cc1OC	-1.3	0.63	i	i	i	i
N/C(=N\NC(=O)c1cccs1)c1cc2cc(Cl)ccc2oc1=O	-10.9	-0.04	i	i	i	i
O=C(COc1ccc([N+](=O)[O-])cc1)NNC(=S)NC(=O)c1ccc(Br)cc1	-6.4	0.38	7*	i	i	i
O=[N+]([O-])c1ccccc1S(=O)(=O)N1CCN(c2ccccc2)CC1	-4.5	0.03	i	i	i	i
N/C(Cc1ccc(Cl)cc1)=N\OC(=O)c1cccc2ccccc12	-2.6	-0.21	i	-14.5*	i	i
O=Cc1cc(N=Nc2ccccc2Cl)ccc1O	-19.6	0.99	i	i	i	11*
COc1cc(/C=N/Nc2nc(N3CCCC3)nc(N3CCCC3)n2)ccc1OCc1ccccc1F	10.9*	-1.04	i	i	i	i
